The source made the active and inactive calls. The rule behind the calls is not given here.
Experiments:
[1] = Neurotoxicity in ip dosed albino Carworth Farms No. 1 mouse measured at 0.25 hrs by rotarod test; assay type: toxicity, organism-based; settings: in vivo
[2] = test system: Rattus norvegicus; assay: Anticonvulsant activity in po dosed albino Sprague-Dawley rat measured at 2 hrs by maximal electroshock seizure test; assay type: functional
How it was run: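 Screened under the NIH anticonvulsant program in male albino Carworth Farms No. 1 mice (ip) and male albino Sprague-Dawley rats (ip or oral). Protection tested by maximal electroshock or 6 Hz (32 mA) psychomotor stimulation.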

[3] = Protective index, ratio of TD50 for behavioural toxicity in po dosed albino Sprague-Dawley rat to ED50 for anticonvulsant activity in po dosed MES albino Sprague-Dawley rat model; assay type: organism-based; settings: in vivo, read-out: Ratio TD50/ED50
How it was run: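 Male albino Sprague-Dawley rats were dosed ip or orally. Protective index = TD50/ED50, the ED50 taken from maximal electroshock by the same route.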

[4] = species on record: Rattus norvegicus; assay: Frequency-dependent inhibition of voltage-gated sodium channel in rat embryonic cortical neurons assessed as current amplitude at 10 uM measured at holding potential of -80 mV by whole cell patch-clamp electrophysiology
How it was run: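 E19 rat cortical neurons cultured 7–10 days were recorded by whole-cell voltage clamp at room temperature. Compound was at 10 μM versus 0.1% DMSO. A pulse train was applied, and available current was taken as peak current at pulse N divided by peak at pulse 1.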

[5] = Inhibition of voltage-gated sodium channel in mouse CAD cells assessed as transition of channels to slow-inactivated state measured at +20 mV by whole cell patch-clamp electrophysiology; assay type: cell-based
How it was run: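 CAD cells were grown in Ham's F12/DMEM with 10% FBS at 37 °C and 5% CO2, then recorded by whole-cell voltage clamp at room temperature. A concentration range of compound was tested versus 0.1% DMSO. Slow inactivation was measured at −50 and +20 mV, and IC50 was derived from concentration-response curves.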

[6] = test system: CAD; assay: Effect on steady state activation of voltage-gated sodium channel in mouse CAD cells at 100 nM to 1 uM by whole cell patch-clamp electrophysiology; assay type: cell-based
How it was run: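 CAD cells were recorded by whole-cell voltage clamp at room temperature with several compound concentrations versus 0.1% DMSO. Activation was assessed from conductance, G = I/(Vm − Vrev), versus command voltage. V1/2 and slope were taken from Boltzmann fits to individual recordings and averaged.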

[7] = test system: CAD; assay: Frequency-dependent inhibition of voltage-gated sodium channel in mouse CAD cells assessed as decrease in current amplitude at 10 uM by whole cell patch-clamp electrophysiology; assay type: cell-based
How it was run: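 CAD cells, whole-cell voltage clamp at room temperature, with compound at 1, 10 or 30 μM against 0.1% DMSO. Thirty identical test pulses were given at 10 Hz. Current was normalized as peak at pulse N over pulse 1, and the maximal decrement was read at the end of the train. One-way ANOVA with Dunnett's test; 4–10 cells per condition.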

[8] = target: Sodium channel protein type 3 subunit alpha (Rattus norvegicus) (UniProt P08104); assay: Inhibition of rat Nav1.3 expressed in HEK293 cells assessed as transition of channels to slow-inactivated state at 10 uM measured at -50 mV by whole cell patch-clamp electrophysiology; assay type: cell-based
How it was run: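 HEK293 cells stably expressing hNav1.1, rNav1.3, hNav1.7 or hNav1.5 were grown in DMEM with 10% FBS. Recordings were whole-cell voltage clamp at room temperature, with 10 μM compound versus 0.1% DMSO. Slow inactivation at −50 mV was calculated as 1 minus normalized peak INa. Nav1.5 used hyperpolarized protocols. Data are from 5–6 cells.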

[9] = target: Sodium channel protein type 9 subunit alpha (Homo sapiens) (UniProt Q15858); assay: Inhibition of human Nav1.7 expressed in HEK293 cells assessed as half-maximal voltage for steady state fast-inactivation at 10 uM by whole cell patch-clamp electrophysiology (reference value: -61.11 +/-3.02 mV); assay type: cell-based
[10] = target: Sodium channel protein type 5 subunit alpha (Homo sapiens, UniProt Q14524); assay: Inhibition of human Nav1.5 expressed in HEK293 cells assessed as half-maximal voltage for steady state fast-inactivation at 10 uM by whole cell patch-clamp electrophysiology (reference value: -96.54 +/-1.64 mV); assay type: cell-based; settings: hek293, 10 µM
[11] = target: Cytochrome P450 2C19 (Homo sapiens, UniProt P33261); assay: Inhibition of human CYP2C19 at 10 uM; assay type: ADME
How it was run: (§1)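 Test compound at 10 μM against a human CYP450 panel (CYP1A2, 2B6, 2C8, 2C9, 2C19, 2D6, 3A4/5). Direct inhibition was measured, and time-dependent inhibition was measured after a 30-min preincubation.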

[12] = target: Cytochrome P450 3A4 (Homo sapiens, UniProt P08684); assay: Inhibition of human CYP3A4 at 10 uM; assay type: ADME; how it was run: as §1
[13] = target: T1, CYP2C8 (Homo sapiens, UniProt P10632); assay: Time-dependent inhibition of human CYP2C8 measured after 30 mins preincubation period; assay type: ADME; how it was run: as §1
T1 sequence (P10632 whole entry): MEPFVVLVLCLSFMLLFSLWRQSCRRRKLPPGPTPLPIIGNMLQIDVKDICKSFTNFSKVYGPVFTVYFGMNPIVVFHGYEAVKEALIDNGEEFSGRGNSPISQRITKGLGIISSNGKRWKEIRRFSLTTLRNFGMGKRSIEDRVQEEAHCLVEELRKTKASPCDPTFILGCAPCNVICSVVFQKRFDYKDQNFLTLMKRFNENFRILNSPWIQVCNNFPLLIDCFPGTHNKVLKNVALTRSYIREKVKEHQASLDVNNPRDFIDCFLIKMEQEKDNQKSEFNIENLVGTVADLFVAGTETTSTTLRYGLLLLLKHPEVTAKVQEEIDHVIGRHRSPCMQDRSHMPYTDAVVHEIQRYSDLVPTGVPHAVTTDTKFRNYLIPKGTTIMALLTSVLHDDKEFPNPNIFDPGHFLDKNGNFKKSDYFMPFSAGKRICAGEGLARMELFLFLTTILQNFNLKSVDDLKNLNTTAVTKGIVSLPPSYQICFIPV

[14] = test system: Rattus norvegicus; assay: Bioavailability in Sprague-Dawley rat at 5 mg/kg, iv and 20 mg/kg, po; assay type: ADME, organism-based; settings: in vivo
How it was run: (§2)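 Pharmacokinetics in Sprague-Dawley rats given a single iv dose of 5 mg/kg or an oral dose of 20 mg/kg.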

[15] = Half life in Sprague-Dawley rat at 5 mg/kg, iv; assay type: ADME, organism-based; settings: in vivo; how it was run: as §2
[16] = target: Voltage-gated inwardly rectifying potassium channel KCNH2 (Homo sapiens, UniProt Q12809); assay: Binding affinity to human ERG at 30 uM by PatchExpress analysis
[17] = test system: Rattus norvegicus; assay: Toxicity in po dosed Sprague-Dawley rat assessed as decrease in spleen weight administered via gavage; assay type: organism-based; settings: in vivo
How it was run: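 Non-GLP 7-day repeated-dose study in female Sprague-Dawley rats given oral gavage at 20, 60 and 180 mg/kg/day. Endpoints were weight bearing, gait coordination, respiratory rate, relative organ weights, clinical chemistry and gross pathology, with NOAEL determined.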

[18] = test system: Rattus norvegicus; assay: Toxicity in po dosed Sprague-Dawley rat assessed as gross pathological changes administered via gavage; assay type: organism-based; settings: in vivo
How it was run: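 Non-GLP repeated-dose study: female Sprague-Dawley rats given compound by oral gavage once daily for 7 days at 20, 60 and 180 mg/kg/day. Endpoints included weight bearing, gait coordination, respiratory rate, relative organ weights (liver, spleen, thymus), clinical chemistry and gross pathology; NOAEL derived.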

Sequence of Cytochrome P450 2C19 (P33261 whole entry): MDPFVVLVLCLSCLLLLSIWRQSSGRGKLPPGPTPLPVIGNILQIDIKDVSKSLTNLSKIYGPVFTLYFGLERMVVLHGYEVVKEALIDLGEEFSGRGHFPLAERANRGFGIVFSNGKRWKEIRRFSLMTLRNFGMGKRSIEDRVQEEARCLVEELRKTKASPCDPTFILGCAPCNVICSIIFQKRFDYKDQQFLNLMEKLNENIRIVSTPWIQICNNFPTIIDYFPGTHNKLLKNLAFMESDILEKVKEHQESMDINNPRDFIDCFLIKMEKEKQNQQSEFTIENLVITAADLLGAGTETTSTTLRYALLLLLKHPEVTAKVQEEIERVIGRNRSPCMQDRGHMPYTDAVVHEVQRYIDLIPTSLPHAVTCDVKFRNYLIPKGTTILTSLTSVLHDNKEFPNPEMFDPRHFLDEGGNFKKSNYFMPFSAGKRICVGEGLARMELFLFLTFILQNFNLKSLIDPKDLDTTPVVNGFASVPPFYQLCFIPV
Sequence of Sodium channel protein type 9 subunit alpha (Homo sapiens) (Q15858 whole entry, looked up): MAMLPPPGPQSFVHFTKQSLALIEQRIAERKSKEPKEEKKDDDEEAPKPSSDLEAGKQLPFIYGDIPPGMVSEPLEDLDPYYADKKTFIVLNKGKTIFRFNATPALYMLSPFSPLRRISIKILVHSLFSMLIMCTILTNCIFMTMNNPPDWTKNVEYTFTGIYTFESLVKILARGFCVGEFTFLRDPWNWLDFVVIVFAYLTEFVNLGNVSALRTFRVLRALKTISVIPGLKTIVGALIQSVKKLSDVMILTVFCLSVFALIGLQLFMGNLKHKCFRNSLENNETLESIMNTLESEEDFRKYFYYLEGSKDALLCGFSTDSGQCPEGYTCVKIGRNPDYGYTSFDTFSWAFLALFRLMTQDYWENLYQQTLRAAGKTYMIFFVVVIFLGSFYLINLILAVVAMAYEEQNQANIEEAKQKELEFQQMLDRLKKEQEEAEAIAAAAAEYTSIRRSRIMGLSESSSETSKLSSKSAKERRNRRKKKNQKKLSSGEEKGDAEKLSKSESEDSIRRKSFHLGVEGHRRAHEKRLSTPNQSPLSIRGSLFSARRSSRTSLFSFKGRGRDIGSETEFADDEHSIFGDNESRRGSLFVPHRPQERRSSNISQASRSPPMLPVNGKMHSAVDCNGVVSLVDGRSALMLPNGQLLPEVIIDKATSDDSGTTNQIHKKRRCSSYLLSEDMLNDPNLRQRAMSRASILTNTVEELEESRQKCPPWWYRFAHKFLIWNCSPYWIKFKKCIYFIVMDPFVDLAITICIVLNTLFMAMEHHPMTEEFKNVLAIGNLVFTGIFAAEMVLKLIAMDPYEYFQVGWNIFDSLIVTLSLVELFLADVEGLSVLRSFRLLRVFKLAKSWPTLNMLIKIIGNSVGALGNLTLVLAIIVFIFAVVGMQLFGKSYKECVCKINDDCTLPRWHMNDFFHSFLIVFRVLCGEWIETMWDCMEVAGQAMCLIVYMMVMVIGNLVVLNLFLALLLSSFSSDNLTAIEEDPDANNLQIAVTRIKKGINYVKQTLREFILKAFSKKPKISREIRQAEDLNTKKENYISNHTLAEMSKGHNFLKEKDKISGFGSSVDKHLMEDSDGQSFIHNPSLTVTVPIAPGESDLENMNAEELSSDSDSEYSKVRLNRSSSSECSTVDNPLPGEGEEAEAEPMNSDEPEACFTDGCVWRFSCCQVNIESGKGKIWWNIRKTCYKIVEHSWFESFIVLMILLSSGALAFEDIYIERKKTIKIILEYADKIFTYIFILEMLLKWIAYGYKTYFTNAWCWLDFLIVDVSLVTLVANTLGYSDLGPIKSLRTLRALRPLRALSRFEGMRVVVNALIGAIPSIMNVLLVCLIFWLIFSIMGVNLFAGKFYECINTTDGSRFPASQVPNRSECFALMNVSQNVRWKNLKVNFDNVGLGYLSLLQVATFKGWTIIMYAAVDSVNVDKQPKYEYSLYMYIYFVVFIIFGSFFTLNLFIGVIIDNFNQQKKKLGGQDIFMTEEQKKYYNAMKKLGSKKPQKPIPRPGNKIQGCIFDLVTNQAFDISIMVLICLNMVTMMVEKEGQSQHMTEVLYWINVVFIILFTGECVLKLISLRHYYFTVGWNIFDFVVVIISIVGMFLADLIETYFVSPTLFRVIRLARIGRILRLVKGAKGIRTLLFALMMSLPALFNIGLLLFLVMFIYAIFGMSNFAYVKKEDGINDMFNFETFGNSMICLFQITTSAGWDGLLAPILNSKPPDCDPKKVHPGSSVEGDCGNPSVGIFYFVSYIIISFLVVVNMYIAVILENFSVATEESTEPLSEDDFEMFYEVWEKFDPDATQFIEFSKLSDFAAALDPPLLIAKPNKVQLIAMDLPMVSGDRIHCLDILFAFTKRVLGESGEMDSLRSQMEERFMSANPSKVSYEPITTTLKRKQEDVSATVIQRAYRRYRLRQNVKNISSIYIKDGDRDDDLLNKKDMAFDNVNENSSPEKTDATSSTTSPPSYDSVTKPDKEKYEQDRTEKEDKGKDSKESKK
Sequence of Voltage-gated inwardly rectifying potassium channel KCNH2 (Q12809 whole entry): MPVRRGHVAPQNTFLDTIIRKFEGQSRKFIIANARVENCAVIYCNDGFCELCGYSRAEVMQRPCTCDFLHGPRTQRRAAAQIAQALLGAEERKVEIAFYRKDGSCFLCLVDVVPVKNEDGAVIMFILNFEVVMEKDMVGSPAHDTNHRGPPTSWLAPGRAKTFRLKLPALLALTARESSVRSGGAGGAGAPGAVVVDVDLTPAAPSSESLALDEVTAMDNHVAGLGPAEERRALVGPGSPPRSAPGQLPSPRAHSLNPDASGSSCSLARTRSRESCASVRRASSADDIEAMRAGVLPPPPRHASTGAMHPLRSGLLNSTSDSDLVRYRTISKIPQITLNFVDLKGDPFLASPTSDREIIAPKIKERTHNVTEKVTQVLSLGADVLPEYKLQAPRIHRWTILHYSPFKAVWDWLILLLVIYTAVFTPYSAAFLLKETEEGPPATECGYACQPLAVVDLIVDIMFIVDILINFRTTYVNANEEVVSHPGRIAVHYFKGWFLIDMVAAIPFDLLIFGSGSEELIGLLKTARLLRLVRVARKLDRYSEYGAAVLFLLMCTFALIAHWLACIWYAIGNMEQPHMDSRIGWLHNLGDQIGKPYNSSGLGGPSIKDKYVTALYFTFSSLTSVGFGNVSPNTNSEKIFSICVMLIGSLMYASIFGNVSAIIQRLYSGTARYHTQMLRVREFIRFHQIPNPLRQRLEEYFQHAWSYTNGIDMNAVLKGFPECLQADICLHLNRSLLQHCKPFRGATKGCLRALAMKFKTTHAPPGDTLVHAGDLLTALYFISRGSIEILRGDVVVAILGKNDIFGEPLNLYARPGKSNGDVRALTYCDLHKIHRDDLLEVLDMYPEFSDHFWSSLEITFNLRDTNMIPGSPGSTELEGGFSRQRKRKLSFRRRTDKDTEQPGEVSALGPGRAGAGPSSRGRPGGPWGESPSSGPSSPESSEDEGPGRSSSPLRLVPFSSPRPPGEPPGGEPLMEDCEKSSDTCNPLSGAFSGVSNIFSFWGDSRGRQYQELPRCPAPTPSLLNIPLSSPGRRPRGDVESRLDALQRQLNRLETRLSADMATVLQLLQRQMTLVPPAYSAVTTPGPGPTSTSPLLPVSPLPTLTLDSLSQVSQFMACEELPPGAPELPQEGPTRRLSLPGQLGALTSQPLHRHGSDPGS
Sequence of Cytochrome P450 3A4 (P08684 whole entry): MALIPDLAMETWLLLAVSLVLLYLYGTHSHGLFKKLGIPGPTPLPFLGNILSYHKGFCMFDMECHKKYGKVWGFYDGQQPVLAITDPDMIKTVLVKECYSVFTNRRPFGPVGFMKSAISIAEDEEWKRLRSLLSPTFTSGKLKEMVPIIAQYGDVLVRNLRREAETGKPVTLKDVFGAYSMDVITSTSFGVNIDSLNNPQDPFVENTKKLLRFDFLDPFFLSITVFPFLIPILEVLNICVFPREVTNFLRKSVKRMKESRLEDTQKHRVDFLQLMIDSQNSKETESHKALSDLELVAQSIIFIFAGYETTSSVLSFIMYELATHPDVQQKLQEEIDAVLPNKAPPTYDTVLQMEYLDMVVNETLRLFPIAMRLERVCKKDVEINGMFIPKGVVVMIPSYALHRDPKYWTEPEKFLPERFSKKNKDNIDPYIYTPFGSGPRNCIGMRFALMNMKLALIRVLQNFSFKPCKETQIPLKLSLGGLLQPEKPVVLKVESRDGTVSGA

`COC[C@@H](NC(C)=O)C(=O)NCc1ccc(Oc2cccc(OC(F)(F)F)c2)cc1` gave a TD50 at 0.25 h [1] of 40 mg/kg, an ED50 [2] of 8.3 mg/kg and a selectivity ratio [3] of 29. For the same compound, the inhibition [4] was “inactive”, the IC50 [5] was 640 nM and the Activity [6] was “inactive”. For the same compound, the inhibition [7] was 39%, the inhibition [8] was “Active” and the V1/2 [9] was -81.3 mV. The V1/2 [10] was -95.36 mV, the “inhibition (INH)” value [11] was “Not Active” and the “inhibition (INH)” value [12] was “Not Active”. The inhibition at 0.5 h [13] was 16%, the F [14] was 92% and the half-life [15] was 1.75 h. The Activity [16] was “Not Active”, the Activity [17] was “Toxic” and the Activity [18] was “Toxic”.

— ChEMBL document CHEMBL3588826, “Chimeric derivatives of functionalized amino acids and α-aminoamides: compounds with anticonvulsant activity in seizure models and inhibitory actions on central, peripheral, and cardiac isoforms of voltage-gated sodium channels” (Bioorg Med Chem, 2015)
